Among the data in ChEMBL document CHEMBL1141363, “Synthesis and evaluation of novel heterocyclic MMP inhibitors” (Bioorg Med Chem Lett, 2007) are IC50 values, retold here.

The target in test [1] is Matrix metalloproteinase-9 (Homo sapiens, UniProt P14780). Briefly: Inhibition of MMP9. The gist of the method:
(§1)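 Catalytic domains used at final levels of 85 nM (MMP-1), 24 nM (MMP-2), 18 nM (MMP-9) and 84 nM (MMP-12). Each enzyme was premixed with compound (serial 1:2 dilutions, 150 to 1.2) for 30 min at 37 °C. Substrate was added in 50 mM Hepes with 5 mM CaCl2 and 0.05% w/w Brij-35, pH 7.5, then incubated 30 min. Fluorescence read at ex 328/em 393 nm over 45 min, every 50 s.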

Test [2] concerns the target 72 kDa type IV collagenase (Homo sapiens, UniProt P08253). Briefly: Inhibition of MMP2. The gist of the method:
as §1

For the next test, the target named is T1, Interstitial collagenase (Homo sapiens, UniProt P03956).
T1 sequence (P03956 whole entry): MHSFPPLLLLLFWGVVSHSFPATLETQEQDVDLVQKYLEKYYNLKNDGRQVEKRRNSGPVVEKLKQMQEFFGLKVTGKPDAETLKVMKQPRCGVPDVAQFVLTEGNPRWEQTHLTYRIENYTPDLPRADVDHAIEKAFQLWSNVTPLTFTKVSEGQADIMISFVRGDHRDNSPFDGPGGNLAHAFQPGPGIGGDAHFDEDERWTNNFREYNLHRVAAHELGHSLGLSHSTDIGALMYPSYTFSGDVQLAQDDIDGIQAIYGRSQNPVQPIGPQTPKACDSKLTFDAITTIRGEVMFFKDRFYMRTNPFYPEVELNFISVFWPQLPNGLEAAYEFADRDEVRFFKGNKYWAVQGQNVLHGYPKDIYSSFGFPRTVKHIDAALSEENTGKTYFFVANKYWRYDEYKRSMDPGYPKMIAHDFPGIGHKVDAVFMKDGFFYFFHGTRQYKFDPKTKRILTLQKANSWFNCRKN
Briefly: Inhibition of MMP1. The gist of the method:
as §1

The target in test [3] is Macrophage metalloelastase (Homo sapiens, UniProt P39900). Briefly: Inhibition of MMP12. The gist of the method:
as §1

Chain of Macrophage metalloelastase (P39900 whole entry): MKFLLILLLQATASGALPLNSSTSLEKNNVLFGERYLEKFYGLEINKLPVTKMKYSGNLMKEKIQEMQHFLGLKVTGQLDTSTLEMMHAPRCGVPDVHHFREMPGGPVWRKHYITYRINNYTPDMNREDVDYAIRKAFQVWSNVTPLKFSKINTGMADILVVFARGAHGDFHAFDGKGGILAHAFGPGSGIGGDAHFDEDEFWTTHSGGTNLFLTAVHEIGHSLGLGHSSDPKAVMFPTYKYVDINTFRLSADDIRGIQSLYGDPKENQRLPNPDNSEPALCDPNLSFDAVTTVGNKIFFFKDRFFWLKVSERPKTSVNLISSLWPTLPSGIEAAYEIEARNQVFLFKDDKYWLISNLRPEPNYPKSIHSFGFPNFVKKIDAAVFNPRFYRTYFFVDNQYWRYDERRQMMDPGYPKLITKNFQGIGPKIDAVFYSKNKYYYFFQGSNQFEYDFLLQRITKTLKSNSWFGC
Chain of Matrix metalloproteinase-9 (P14780 whole entry, the tested form may be a part): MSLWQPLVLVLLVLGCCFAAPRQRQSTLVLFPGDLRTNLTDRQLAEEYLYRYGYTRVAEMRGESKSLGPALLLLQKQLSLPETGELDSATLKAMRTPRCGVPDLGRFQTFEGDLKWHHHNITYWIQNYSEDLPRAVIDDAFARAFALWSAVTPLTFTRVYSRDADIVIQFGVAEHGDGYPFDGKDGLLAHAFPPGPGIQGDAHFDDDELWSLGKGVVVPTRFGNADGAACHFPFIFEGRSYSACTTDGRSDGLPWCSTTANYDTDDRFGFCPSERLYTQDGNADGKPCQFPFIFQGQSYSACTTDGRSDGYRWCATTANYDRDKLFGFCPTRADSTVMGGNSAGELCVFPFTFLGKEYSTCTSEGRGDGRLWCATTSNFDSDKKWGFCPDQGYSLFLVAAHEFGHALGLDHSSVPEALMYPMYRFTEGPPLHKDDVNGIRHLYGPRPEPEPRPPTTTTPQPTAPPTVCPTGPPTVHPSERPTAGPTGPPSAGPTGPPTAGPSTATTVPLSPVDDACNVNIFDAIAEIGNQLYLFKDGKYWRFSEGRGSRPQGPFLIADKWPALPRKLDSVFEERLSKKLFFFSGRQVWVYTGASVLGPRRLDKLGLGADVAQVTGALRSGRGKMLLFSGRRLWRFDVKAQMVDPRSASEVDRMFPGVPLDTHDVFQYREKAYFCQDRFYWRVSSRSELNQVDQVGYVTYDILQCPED
Chain of 72 kDa type IV collagenase (P08253 whole entry): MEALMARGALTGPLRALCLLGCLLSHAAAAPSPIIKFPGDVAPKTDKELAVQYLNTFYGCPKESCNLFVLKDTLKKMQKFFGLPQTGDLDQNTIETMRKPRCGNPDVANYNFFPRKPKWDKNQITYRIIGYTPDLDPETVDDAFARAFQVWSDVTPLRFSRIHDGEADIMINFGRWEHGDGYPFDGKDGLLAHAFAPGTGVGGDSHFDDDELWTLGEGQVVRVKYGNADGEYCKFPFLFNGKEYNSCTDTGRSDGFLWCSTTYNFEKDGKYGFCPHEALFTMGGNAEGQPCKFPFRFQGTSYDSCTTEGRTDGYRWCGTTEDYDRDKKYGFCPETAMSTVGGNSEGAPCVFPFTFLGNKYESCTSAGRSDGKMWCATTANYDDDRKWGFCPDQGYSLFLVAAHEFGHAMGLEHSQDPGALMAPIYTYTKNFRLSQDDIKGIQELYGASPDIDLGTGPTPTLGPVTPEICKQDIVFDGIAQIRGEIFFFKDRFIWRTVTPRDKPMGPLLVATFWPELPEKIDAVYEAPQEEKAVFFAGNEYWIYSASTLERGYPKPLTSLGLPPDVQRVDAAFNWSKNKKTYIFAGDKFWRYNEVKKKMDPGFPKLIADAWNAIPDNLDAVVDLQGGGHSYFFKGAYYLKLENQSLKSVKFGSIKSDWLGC

As usually defined, the IC50 is the point on the concentration scale where inhibition reaches its midpoint. Lower therefore signals inhibition by little substance. Consider `C(=C\c1ccccc1)/Cn1cc(C2=NCCO2)nn1`, for which the half-maximal inhibitory concentration (IC50) in test [1] was above 150 µM; in test [2] it was 149 µM; on Interstitial collagenase it was above 150 µM; in test [3], 61 µM.
`CCCCCCOC(=O)c1cccc(S)n1`: the IC50 amounted to 109 µM in test [1], 85 µM in test [2], 115 µM on Interstitial collagenase and 105 µM in test [3].
Taken in the same sequence, the figures for `CCCCCCn1cc(C2=NCCO2)nn1` were above 150 µM, above 150 µM, above 150 µM and above 150 µM.
`c1ccc(Cn2cc(C3=NCCO3)nn2)cc1`: the IC50 (in test [1]; in test [2]; at Interstitial collagenase; in test [3]) was above 150 µM throughout.
For the molecule `c1ccc(CCCn2cc(C3=NCCO3)nn2)cc1`, the concentration for half-maximal inhibition (IC50) (in test [1]; in test [2]; at Interstitial collagenase; in test [3]) was above 150 µM in each case.
Regarding `O=C(OCc1ccc(F)cc1)c1cccc(S)n1`, the IC50 in test [1] stood at 120 µM; in test [2] it was 108 µM; on Interstitial collagenase it was 120 µM; in test [3], 112 µM.
As to `O=C(OCc1c(F)cccc1F)c1cccc(=S)[nH]1`, the concentration for half-maximal inhibition (IC50) in test [1] amounted to 101 µM; in test [2] it was 66 µM; at Interstitial collagenase, 92 µM; in test [3], 127 µM.
Taken in the same sequence, the figures for `O=C(OCc1cc(F)c(F)cc1F)c1cccc(=S)[nH]1` were 105 µM, 90 µM, 124 µM and 106 µM.
In the same order, the values of `O=C(OCc1cccc(Oc2ccccc2)c1)c1cccc(S)n1` are 75 µM, 46 µM, 78 µM and 71 µM.
In the same order, the values of `O=C(OCc1ccc(Oc2ccccc2)cc1)c1cccc(S)n1` are 110 µM, 93 µM, 114 µM and 109 µM.
With `O=C(OCc1ccc(Cl)cc1)c1cccc(S)n1`, the IC50 in test [1] was determined as 112 µM; in test [2], 96 µM; against Interstitial collagenase, 126 µM; in test [3] it was 115 µM.
Consider `O=C(Oc1cccc2ccccc12)c1cccc(=S)[nH]1`, for which the IC50 was above 150 µM in test [1], 98 µM in test [2], above 150 µM against Interstitial collagenase and above 150 µM in test [3].
Take `O=C(Oc1ccc2ccccc2c1)c1cccc(S)n1`: the IC50 in test [1] came out at 119 µM; in test [2], 100 µM; against Interstitial collagenase it was 99 µM; in test [3] it was 101 µM.
Taken in the same sequence, the figures for `O=C(OCc1ccc(-c2ccccc2)cc1)c1cccc(=S)[nH]1` were 150 µM, 110 µM, 119 µM and 135 µM.
In the same order, the values of `O=C(OCc1cccc(-c2ccccc2)c1)c1cccc(=S)[nH]1` are 50 µM, 42 µM, 75 µM and 52 µM.
In the same order, the values of `c1ccc(CCn2nnc(Cc3cccnc3)n2)cc1` are above 150 µM, above 150 µM, above 150 µM and above 150 µM.
As to `O=C(OCCc1ccccc1)c1cccc(=S)[nH]1`, the IC50 in test [1] is 107 µM; in test [2], 119 µM; at Interstitial collagenase, 120 µM; in test [3], 117 µM.
Taken in the same sequence, the figures for `O=C(OCCCc1ccccc1)c1cccc(=S)[nH]1` were 112 µM, 100 µM, 95 µM and 85 µM.
Taken in the same sequence, the figures for `Cc1cccc(COC(=O)c2cccc(S)n2)c1` were 7 µM, 7 µM, above 150 µM and 70 µM.
With `Cc1ccc(COC(=O)c2cccc(=S)[nH]2)cc1`, the IC50 is 119 µM in test [1], 98 µM in test [2], above 150 µM against Interstitial collagenase and 81 µM in test [3].
In the same order, the values of `O=C(OCc1cccc(C(F)(F)F)c1)c1cccc(=S)[nH]1` are 126 µM, 110 µM, 134 µM and 134 µM.
Regarding `COc1cccc(COC(=O)c2cccc(S)n2)c1`, the IC50 worked out at 93 µM in test [1], 90 µM in test [2], 86 µM against Interstitial collagenase and 78 µM in test [3].
`O=C(OCCCCOc1ccccc1)c1cccc(S)n1`: the IC50 amounted to 83 µM in test [1], 63 µM in test [2], 138 µM against Interstitial collagenase and 78 µM in test [3].
Consider `O=C(OCc1cccc(F)c1)c1cccc(S)n1`, for which the 50% inhibitory concentration (IC50) was 107 µM in test [1], 124 µM in test [2], 119 µM against Interstitial collagenase and 151 µM in test [3].
Consider `O=C(OCc1ccc(C(F)(F)F)cc1)c1cccc(=S)[nH]1`, for which the IC50 in test [1] was 141 µM; in test [2], 125 µM; against Interstitial collagenase it was above 150 µM; in test [3], 94 µM.
Taken in the same sequence, the figures for `COc1ccc(COC(=O)c2cccc(S)n2)cc1` were 95 µM, 91 µM, 108 µM and 96 µM.
On to `O=C(OCc1ccccc1Br)c1cccc(S)n1`, for which the IC50 in test [1] was above 150 µM; in test [2] it was 108 µM; at Interstitial collagenase it was above 150 µM; in test [3], above 150 µM.
Regarding `c1cncc(Cc2nnn[nH]2)c1`, the IC50 in test [1] was above 150 µM; in test [2] it was 48 µM; on Interstitial collagenase, above 150 µM; in test [3], above 150 µM.
`O=C(Oc1ccsc1)c1cccc(S)n1`: the IC50 in test [1] was found to be 90 µM; in test [2], 77 µM; on Interstitial collagenase, 108 µM; in test [3], 93 µM.
Taken in the same sequence, the figures for `c1ccc(Cn2nnc(Cc3cccnc3)n2)cc1` were above 150 µM, above 150 µM, above 150 µM and above 150 µM.
In the same order, the values of `c1ccc(CCCn2nnc(Cc3cccnc3)n2)cc1` are above 150 µM, above 150 µM, above 150 µM and above 150 µM.
In the same order, the values of `O=C(OCc1cc(F)ccc1F)c1cccc(S)n1` are 140 µM, 79 µM, 114 µM and 17 µM.
Regarding `CCCCCCCn1cc(C2=NCCO2)nn1`, the IC50 (in test [1]; in test [2]; at Interstitial collagenase; in test [3]) was above 150 µM in each case.
As for `c1ccc(CCn2cc(C3=NCCO3)nn2)cc1`, the IC50 (in test [1]; in test [2]; on Interstitial collagenase; in test [3]) was above 150 µM in each case.
As to `O=C(OCc1ccccc1)c1cccc(S)n1`, the half-maximal inhibitory concentration (IC50) came to 88 µM in test [1], 85 µM in test [2], 101 µM on Interstitial collagenase and 82 µM in test [3].
In the case of `C(=C\c1ccccc1)/Cn1nnc(Cc2cccnc2)n1`, the IC50 (in test [1]; in test [2]; against Interstitial collagenase; in test [3]) was above 150 µM in each case.
As to `CC(C)OC(=O)c1cccc(=O)[nH]1`, the 50% inhibitory concentration (IC50) in test [1] stood at 67 µM; in test [2], 67 µM; on Interstitial collagenase it was 31 µM; in test [3] it was 67 µM.
